The values that follow come from ChEMBL document CHEMBL1154208, “Antispasmodic effects and structure-activity relationships of labdane diterpenoids from Marrubium globosum ssp. libanoticum” (2009).

The source made the active and inactive calls. The calls are words filed in the database; no cut-off is given here. A value given as a limit tells only on which side of the number the result lay.

The first test relates to Ileum. Kind of test: Antispasmodic activity in mouse distal ileum assessed as inhibition of acetylcholine-induced contractions after 20 mins. The format is functional, tissue-based.
Settings: not given
A digest of the protocol: (§1)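 Isolated mouse ileum segments. Contractions evoked by acetylcholine (10^-6 M) at 20 min intervals; after at least three stable control contractions, responses repeated with noncumulative increasing compound concentrations added 20 min before the stimulus, after tissue washing. Mean ± SEM of 6-8 experiments; concentration-response curves fitted by nonlinear regression.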
Consider `CCO[C@@H]1O[C@@H]2O[C@]3(CC[C@]2(O)[C@H]1O)[C@H](C)C[C@H]1OC(=O)[C@@]2(C)CCC[C@@]3(C)[C@@H]12` (relative stereo), for which the inhibition entry is “Dose-dependent effect”.

The test system of another test is Ileum. In words: Antispasmodic activity in mouse distal ileum assessed as inhibition of acetylcholine-induced contractions at 100 ug/ml after 20 mins.
Settings: not given
The test is classed as functional. A digest of the protocol:
as §1
With `C[C@@H]1C[C@H]2OC(=O)[C@@]3(C)CCC[C@@](C)([C@@H]23)[C@@]1(O)CCC1=CC(=O)OC1`, the inhibition result is “inactive”. Still for that read-out and setting: then `C[C@@H]1C[C@H]2OC(=O)[C@@]3(C)CCC[C@@](C)([C@@H]23)[C@@]12CC[C@@]1(CO[C@@H](O)C1)O2`, with “inactive”; and `C[C@@H]1C[C@H]2OC(=O)[C@@]3(C)CCC[C@@](C)([C@@H]23)[C@@]12CC[C@]1(COC(=O)C1)O2`, with “Active”.

Take `C[C@@H]1C[C@H]2OC(=O)[C@@]3(C)CCC[C@@](C)([C@@H]23)[C@@]12CC[C@]1(CO[C@@H](O)C1)O2`: the inhibition result was “Active”.

Take `C[C@@H]1C[C@H]2OC(=O)[C@@]3(C)CCC[C@@](C)([C@@H]23)[C@@]12CC[C@]1(CO[C@H](O)C1)O2`: the inhibition result was “Active”. The same measure, in the same setting: then `C[C@@H]1C[C@@H](O)[C@H]2C(C)(C)CCC[C@]2(C)[C@@]1(O)CCC1=CC(=O)OC1`, with “inactive”; and `C[C@@H]1C[C@H]2OC(=O)[C@@]3(C)CCC[C@@](C)([C@@H]23)[C@@]1(O)CCCC(=O)O`, with “Active”; and `C[C@@H]1C[C@H]2OC(=O)[C@@]3(C)CCC[C@@](C)([C@@H]23)[C@@]12CC[C@@]1(CO[C@H](O)C1)O2`, with “inactive”.

For the molecule `C[C@@H]1C[C@H]2OC(=O)[C@@]3(C)CCC[C@@](C)([C@@H]23)[C@@]12CC[C@@]1(COC(=O)C1)O2`, the inhibition entry is “Active”.

The same test, now with this note: read-out: INH.
For the molecule `C[C@@H]1C[C@H]2OC(=O)[C@@]3(C)CCC[C@@](C)([C@@H]23)[C@@]12CCCC(=O)O2` [MARRULACTONE], the inhibition at 100 µg/mL was less than 50%. For `C[C@@H]1C[C@H]2OC(=O)[C@@]3(C)CCC[C@@](C)([C@@H]23)[C@@]12CCC(=O)O2`, the inhibition at 100 µg/mL is less than 50%.
